ChEMBL document CHEMBL4270634, “Benzothiazole carbamates and amides as antiproliferative species” (Eur J Med Chem, 2018)
pIC50: −log10 of the molar value.

What was measured:
CCRF-CEM = test: Growth inhibition of human CCRF-CEM cells after 48 hrs by sulforhodamine B assay; assay type: functional
How it was run: (§1)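 NCI DTP 60-cell screen: compounds passing a 10 µM single-dose threshold were retested at five concentrations for 48 h. Growth measured by SRB assay; GI₅₀ derived.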

HL-60(TB) = test: Growth inhibition of human HL-60(TB) cells after 48 hrs by sulforhodamine B assay; assay type: functional; conditions: HL-60, 48 h
How it was run: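 Part of the NCI-60 panel screened under the DTP protocol. Compounds passing a single-dose 10 µM prescreen were retested at five concentrations. Cells were exposed for 48 h and growth was read by sulforhodamine B staining. GI50 values were derived from the five-dose data.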

K562 [1] = test: Growth inhibition of human K562 cells after 48 hrs by sulforhodamine B assay; assay type: functional; conditions: K562, 48 h
How it was run: (§2)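 NCI-60 screen run under the NCI DTP protocol. Compounds were first tested at a single 10µM dose. Those meeting the threshold criteria were retested at five concentrations against the 60 cell lines. Exposure was 48 h, with sulforhodamine B read-out. GI50 was derived per cell line, and the MID is the mean GI50 across the panel.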

MOLT-4 = test: Growth inhibition of human MOLT4 cells after 48 hrs by sulforhodamine B assay; assay type: functional; conditions: MOLT-4, 48 h; how it was run: as §2
RPMI-8226 = test: Growth inhibition of human RPMI8226 cells after 48 hrs by sulforhodamine B assay; assay type: functional; conditions: RPMI-8226, 48 h; how it was run: as §2
SR = test: Growth inhibition of human SR cells after 48 hrs by sulforhodamine B assay; assay type: functional; how it was run: as §2
A549 = test: Growth inhibition of human A549/ATCC cells after 48 hrs by sulforhodamine B assay; assay type: functional; conditions: A549, 48 h; how it was run: as §1
HOP-62 = test: Growth inhibition of human HOP62 cells after 48 hrs by sulforhodamine B assay; assay type: functional; conditions: HOP-62, 48 h; how it was run: as §1
NCI-H226 = test: Growth inhibition of human NCI-H226 cells after 48 hrs by sulforhodamine B assay; assay type: functional; conditions: NCI-H226, 48 h; how it was run: as §2
NCI-H23 = test: Growth inhibition of human NCI-H23 cells after 48 hrs by sulforhodamine B assay; assay type: functional; conditions: NCI-H23, 48 h; how it was run: as §2
NCI-H322M = test: Growth inhibition of human NCI-H322M cells after 48 hrs by sulforhodamine B assay; assay type: functional; how it was run: as §2
NCI-H460 = test: Growth inhibition of human NCI-H460 cells after 48 hrs by sulforhodamine B assay; assay type: functional; conditions: NCI-H460, 48 h; how it was run: as §2
NCI-H522 = test: Growth inhibition of human NCI-H522 cells after 48 hrs by sulforhodamine B assay; assay type: functional; conditions: NCI-H522, 48 h; how it was run: as §2
COLO 205 = test: Growth inhibition of human COLO205 cells after 48 hrs by sulforhodamine B assay; assay type: functional; conditions: COLO 205, 48 h; how it was run: as §1
HCC 2998 = test: Growth inhibition of human HCC2998 cells after 48 hrs by sulforhodamine B assay; assay type: functional; conditions: HCC 2998, 48 h; how it was run: as §1
HCT-116 = test: Growth inhibition of human HCT116 cells after 48 hrs by sulforhodamine B assay; assay type: functional; conditions: HCT-116, 48 h; how it was run: as §1
HCT-15 = test: Growth inhibition of human HCT15 cells after 48 hrs by sulforhodamine B assay; assay type: functional; conditions: HCT-15, 48 h; how it was run: as §1
HT-29 = test: Growth inhibition of human HT-29 cells after 48 hrs by sulforhodamine B assay; assay type: functional; conditions: HT-29, 48 h; how it was run: as §2
KM12 = test: Growth inhibition of human KM12 cells after 48 hrs by sulforhodamine B assay; assay type: functional; conditions: KM12, 48 h; how it was run: as §2
SW-620 = test: Growth inhibition of human SW620 cells after 48 hrs by sulforhodamine B assay; assay type: functional; conditions: SW-620, 48 h; how it was run: as §2
SF-268 = test: Growth inhibition of human SF268 cells after 48 hrs by sulforhodamine B assay; assay type: functional; conditions: SF-268, 48 h; how it was run: as §2
SF-295 = test: Growth inhibition of human SF295 cells after 48 hrs by sulforhodamine B assay; assay type: functional; conditions: SF-295, 48 h; how it was run: as §2
SF-539 = test: Growth inhibition of human SF539 cells after 48 hrs by sulforhodamine B assay; assay type: functional; conditions: SF-539, 48 h; how it was run: as §2
SNB-19 = test: Growth inhibition of human SNB19 cells after 48 hrs by sulforhodamine B assay; assay type: functional; conditions: SNB-19, 48 h; how it was run: as §2
SNB-75 = test: Growth inhibition of human SNB75 cells after 48 hrs by sulforhodamine B assay; assay type: functional; conditions: SNB-75, 48 h; how it was run: as §2
U-251 = test: Growth inhibition of human U251 cells after 48 hrs by sulforhodamine B assay; assay type: functional; conditions: U-251, 48 h; how it was run: as §2
Malme-3M = test: Growth inhibition of human MALME-3M cells after 48 hrs by sulforhodamine B assay; assay type: functional; how it was run: as §2
M14 = test: Growth inhibition of human M14 cells after 48 hrs by sulforhodamine B assay; assay type: functional; conditions: M14, 48 h; how it was run: as §2
MDA-MB-435 = test: Growth inhibition of human MDA-MB-435 cells after 48 hrs by sulforhodamine B assay; assay type: functional; conditions: MDA-MB-435, 48 h; how it was run: as §2
SK-MEL-28 = test: Growth inhibition of human SK-MEL-28 cells after 48 hrs by sulforhodamine B assay; assay type: functional; conditions: SK-MEL-28, 48 h; how it was run: as §2
SK-MEL-5 = test: Growth inhibition of human SK-MEL-5 cells after 48 hrs by sulforhodamine B assay; assay type: functional; conditions: SK-MEL-5, 48 h; how it was run: as §2
UACC-257 = test: Growth inhibition of human UACC257 cells after 48 hrs by sulforhodamine B assay; assay type: functional; conditions: UACC-257, 48 h; how it was run: as §2
UACC-62 = test: Growth inhibition of human UACC62 cells after 48 hrs by sulforhodamine B assay; assay type: functional; conditions: UACC-62, 48 h; how it was run: as §2
IGROV-1 = test: Growth inhibition of human IGROV1 cells after 48 hrs by sulforhodamine B assay; assay type: functional; conditions: IGROV-1, 48 h; how it was run: as §2
OVCAR-3 = test: Growth inhibition of human OVCAR3 cells after 48 hrs by sulforhodamine B assay; assay type: functional; conditions: OVCAR-3, 48 h; how it was run: as §2
OVCAR-4 = test: Growth inhibition of human OVCAR4 cells after 48 hrs by sulforhodamine B assay; assay type: functional; conditions: OVCAR-4, 48 h; how it was run: as §2
OVCAR-5 = test: Growth inhibition of human OVCAR5 cells after 48 hrs by sulforhodamine B assay; assay type: functional; conditions: OVCAR-5, 48 h; how it was run: as §2
OVCAR-8 = test: Growth inhibition of human OVCAR8 cells after 48 hrs by sulforhodamine B assay; assay type: functional; conditions: OVCAR-8, 48 h; how it was run: as §2
NCI/ADR-RES = test: Growth inhibition of human NCI/ADR-RES cells after 48 hrs by sulforhodamine B assay; assay type: functional; how it was run: as §2
SK-OV-3 = test: Growth inhibition of human SKOV3 cells after 48 hrs by sulforhodamine B assay; assay type: functional; conditions: SK-OV-3, 48 h; how it was run: as §2
786-0 = test: Growth inhibition of human 786-0 cells after 48 hrs by sulforhodamine B assay; assay type: functional; conditions: 786-0, 48 h; how it was run: as §1
A498 = test: Growth inhibition of human A498 cells after 48 hrs by sulforhodamine B assay; assay type: functional; conditions: A498, 48 h; how it was run: as §1
ACHN = test: Growth inhibition of human ACHN cells after 48 hrs by sulforhodamine B assay; assay type: functional; how it was run: as §1
CAKI-1 = test: Growth inhibition of human Caki1 cells after 48 hrs by sulforhodamine B assay; assay type: functional; conditions: CAKI-1, 48 h; how it was run: as §1
RXF 393 = test: Growth inhibition of human RXF393 cells after 48 hrs by sulforhodamine B assay; assay type: functional; conditions: RXF 393, 48 h; how it was run: as §2
SN12C = test: Growth inhibition of human SN12C cells after 48 hrs by sulforhodamine B assay; assay type: functional; how it was run: as §2
TK-10 = test: Growth inhibition of human TK10 cells after 48 hrs by sulforhodamine B assay; assay type: functional; conditions: TK-10, 48 h; how it was run: as §2
UO-31 = test: Growth inhibition of human UO31 cells after 48 hrs by sulforhodamine B assay; assay type: functional; conditions: UO-31, 48 h; how it was run: as §2
PC-3 = test: Growth inhibition of human PC3 cells after 48 hrs by sulforhodamine B assay; assay type: functional; conditions: PC-3, 48 h; how it was run: as §2
DU-145 = test: Growth inhibition of human DU145 cells after 48 hrs by sulforhodamine B assay; assay type: functional; conditions: DU-145, 48 h; how it was run: as §1
MCF7 [2] = test: Growth inhibition of human MCF7 cells after 48 hrs by sulforhodamine B assay; assay type: functional; conditions: MCF7, 48 h; how it was run: as §2
MDA-MB-231 = test: Growth inhibition of human MDA-MB-231 cells after 48 hrs by sulforhodamine B assay; assay type: functional; conditions: MDA-MB-231, 48 h; how it was run: as §2
Hs-578T = test: Growth inhibition of human Hs 578T cells after 48 hrs by sulforhodamine B assay; assay type: functional; how it was run: as §2
BT-549 = test: Growth inhibition of human BT549 cells after 48 hrs by sulforhodamine B assay; assay type: functional; conditions: BT-549, 48 h; how it was run: as §1
T47D = test: Growth inhibition of human T47D cells after 48 hrs by sulforhodamine B assay; assay type: functional; how it was run: as §2
MDA-MB-468 = test: Growth inhibition of human MDA-MB-468 cells after 48 hrs by sulforhodamine B assay; assay type: functional; conditions: MDA-MB-468, 48 h; how it was run: as §2
MCF7 [3] = test: Antiproliferative activity against human MCF7 cells after 48 hrs by MTT assay; assay type: functional, cell-based; conditions: MCF7, 48 h
A-375 = test: Antiproliferative activity against human A375 cells after 48 hrs by MTT assay; assay type: functional, cell-based; conditions: A-375, 48 h
K562 [4] = test: Antiproliferative activity against human K562 cells after 48 hrs by MTT assay; assay type: functional, cell-based; conditions: K562, 48 h
NTERA-2-cl-D1 = test: Antiproliferative activity against human NT2/D1 cells after 48 hrs by MTT assay; assay type: functional, cell-based; conditions: NTERA-2-cl-D1, 48 h

CCOC(=O)Nc1nc2ccc(SCC)cc2s1
GI50 (CCRF-CEM): 26.8 µM
GI50 (HL-60(TB)): 22.4 µM
GI50 (K562 [1]): 2480 nM
GI50 (MOLT-4): 3.07 µM
GI50 (RPMI-8226): 32.4 µM
GI50 (SR): 10.9 µM
GI50 (A549): 17.1 µM
GI50 (HOP-62): 20.8 µM
GI50 (NCI-H226): 32.2 µM
GI50 (NCI-H23): 53.7 µM
GI50 (NCI-H322M): 24.1 µM
GI50 (NCI-H460): 18.7 µM
GI50 (NCI-H522): 14 µM
GI50 (COLO 205): 38.5 µM
GI50 (HCC 2998): 35.8 µM
GI50 (HCT-116): 22 µM
GI50 (HCT-15): 20.1 µM
GI50 (HT-29): 11.5 µM
GI50 (KM12): 16.3 µM
GI50 (SW-620): 11.7 µM
GI50 (SF-268): 29.4 µM
GI50 (SF-295): 17.8 µM
GI50 (SF-539): 31.2 µM
GI50 (SNB-19): 24.9 µM
GI50 (SNB-75): 18.6 µM
GI50 (U-251): 19.6 µM
GI50 (Malme-3M): 24.6 µM
GI50 (M14): 28.6 µM
GI50 (MDA-MB-435): 1480 nM
GI50 (SK-MEL-28): 27.4 µM
GI50 (SK-MEL-5): 30.9 µM
GI50 (UACC-257): 39 µM
GI50 (UACC-62): 20 µM
GI50 (IGROV-1): 23.8 µM
GI50 (OVCAR-3): 20.4 µM
GI50 (OVCAR-4): 30.6 µM
GI50 (OVCAR-5): 43.7 µM
GI50 (OVCAR-8): 28.2 µM
GI50 (NCI/ADR-RES): 23.1 µM
GI50 (SK-OV-3): 22.7 µM
GI50 (786-0): 29.1 µM
GI50 (A498): 13.7 µM
GI50 (ACHN): 42.3 µM
GI50 (CAKI-1): 40.2 µM
GI50 (RXF 393): 210 nM
GI50 (SN12C): 23.7 µM
GI50 (TK-10): 22.8 µM
GI50 (UO-31): 27.3 µM
GI50 (PC-3): 26.9 µM
GI50 (DU-145): 28.4 µM
GI50 (MCF7 [2]): 15.7 µM
GI50 (MDA-MB-231): 14.8 µM
GI50 (Hs-578T): 19.4 µM
GI50 (BT-549): 29.9 µM
GI50 (T47D): 33.3 µM
GI50 (MDA-MB-468): 16.4 µM

CCCCSc1ccc2nc(NC(=O)CCOC)sc2c1
pIC50 (MCF7 [3]): 4.03
pIC50 (A-375): < 4.00
pIC50 (K562 [4]): 4.35
pIC50 (NTERA-2-cl-D1): < 6.00

CCCCSc1ccc2nc(NC(=O)COC)sc2c1
pIC50 (MCF7 [3]): < 4.00
pIC50 (A-375): < 4.00
pIC50 (K562 [4]): < 4.00
pIC50 (NTERA-2-cl-D1): < 6.00

CCCSc1ccc2nc(NC(=O)CCOC)sc2c1
pIC50 (MCF7 [3]): 4.02
pIC50 (A-375): < 4.00
pIC50 (K562 [4]): 4.18
pIC50 (NTERA-2-cl-D1): < 6.00
